Measurements from ChEMBL document CHEMBL4219255, “Targeting Transient Receptor Potential Vanilloid 1 (TRPV1) Channel Softly: The Discovery of Passerini Adducts as a Topical Treatment for Inflammatory Skin Disorders” (J Med Chem, 2018).
Active and inactive are the calls of the source. The calls are words filed in the database; no cut-off is given here.

Key:
[1] = molecular target: Transient receptor potential cation channel subfamily V member 1 (Homo sapiens, UniProt Q8NER1); assay: Antagonist activity at TRPV1 (unknown origin) expressed in human SH-SY5Y cells assessed as inhibition of capsaicin-induced calcium increase after 25 mins by Fluo-4 NW dye-based fluorescence assay; type: cell-based
Chain of Transient receptor potential cation channel subfamily V member 1 (Q8NER1 whole entry): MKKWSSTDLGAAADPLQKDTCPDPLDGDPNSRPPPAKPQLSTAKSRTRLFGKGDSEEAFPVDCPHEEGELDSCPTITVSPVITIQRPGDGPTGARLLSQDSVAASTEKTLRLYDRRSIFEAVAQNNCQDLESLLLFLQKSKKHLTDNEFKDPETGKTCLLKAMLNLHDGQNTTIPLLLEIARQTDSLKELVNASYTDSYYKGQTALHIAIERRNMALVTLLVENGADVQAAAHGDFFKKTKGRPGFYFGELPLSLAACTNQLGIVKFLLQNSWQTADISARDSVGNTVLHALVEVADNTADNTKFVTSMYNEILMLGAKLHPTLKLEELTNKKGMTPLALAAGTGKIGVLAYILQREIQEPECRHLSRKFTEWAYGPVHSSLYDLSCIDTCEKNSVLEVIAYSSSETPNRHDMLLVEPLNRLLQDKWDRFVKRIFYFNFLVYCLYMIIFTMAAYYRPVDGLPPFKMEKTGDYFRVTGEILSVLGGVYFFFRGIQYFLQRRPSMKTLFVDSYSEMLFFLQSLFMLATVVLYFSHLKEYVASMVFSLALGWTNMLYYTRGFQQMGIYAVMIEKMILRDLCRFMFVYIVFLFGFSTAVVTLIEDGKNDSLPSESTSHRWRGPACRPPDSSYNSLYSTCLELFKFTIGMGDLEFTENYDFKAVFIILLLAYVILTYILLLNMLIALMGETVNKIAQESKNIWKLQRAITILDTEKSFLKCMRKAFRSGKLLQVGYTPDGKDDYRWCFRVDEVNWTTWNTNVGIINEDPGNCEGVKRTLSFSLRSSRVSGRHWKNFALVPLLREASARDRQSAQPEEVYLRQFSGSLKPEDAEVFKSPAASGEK

[2] = Drug metabolism in human plasma assessed as residual substrate levels at 100 uM up to 20 mins by HPLC-UV analysis; type: ADME, cell-free; conditions: read-out: Stability
[3] = Drug metabolism in human fibroblast cells assessed as residual substrate levels at 50 uM up to 120 mins by HPLC-UV analysis; type: ADME, cell-based; conditions: read-out: Stability
[4] = molecular target: Transient receptor potential cation channel subfamily V member 1 (Rattus norvegicus) (UniProt O35433); assay: Modulatory activity against TRPV1 in Wistar rat neonatal dorsal root ganglia assessed as reduction in capsaicin-evoked action potential by measuring mean spike frequency ratio (P2/P1) at 10 uM by microelectrode array analysis (reference value: 0.87 +/- 0.04)
Chain of Transient receptor potential cation channel subfamily V member 1 (Rattus norvegicus) (O35433 whole entry): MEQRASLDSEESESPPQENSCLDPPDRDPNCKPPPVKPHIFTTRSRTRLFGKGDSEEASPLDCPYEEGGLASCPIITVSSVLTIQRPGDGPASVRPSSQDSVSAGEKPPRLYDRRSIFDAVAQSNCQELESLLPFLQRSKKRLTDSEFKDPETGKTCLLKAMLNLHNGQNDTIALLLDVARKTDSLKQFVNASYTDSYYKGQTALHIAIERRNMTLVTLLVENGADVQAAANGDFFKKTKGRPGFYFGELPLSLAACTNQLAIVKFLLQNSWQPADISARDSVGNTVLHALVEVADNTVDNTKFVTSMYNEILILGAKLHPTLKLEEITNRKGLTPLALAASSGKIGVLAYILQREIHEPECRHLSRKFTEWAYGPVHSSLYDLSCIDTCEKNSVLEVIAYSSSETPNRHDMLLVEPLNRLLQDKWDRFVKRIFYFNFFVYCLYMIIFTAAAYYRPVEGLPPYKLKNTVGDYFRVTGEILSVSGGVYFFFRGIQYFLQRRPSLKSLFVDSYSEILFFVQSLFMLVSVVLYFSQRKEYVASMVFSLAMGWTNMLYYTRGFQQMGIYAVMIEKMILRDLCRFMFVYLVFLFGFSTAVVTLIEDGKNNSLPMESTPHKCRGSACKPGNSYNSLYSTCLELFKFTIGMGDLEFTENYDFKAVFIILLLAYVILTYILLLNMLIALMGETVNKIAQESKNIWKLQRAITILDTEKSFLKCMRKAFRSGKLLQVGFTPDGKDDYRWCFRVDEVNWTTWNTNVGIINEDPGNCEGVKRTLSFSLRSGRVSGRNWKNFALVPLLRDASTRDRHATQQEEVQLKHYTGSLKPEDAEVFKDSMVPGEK
In short: (§1)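 Capsaicin-evoked action potential firing recorded with test agent at 10 µM. Response expressed as the P2/P1 mean spike frequency ratio.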

[5] = test system: Mus musculus; assay: Analgesic activity in CFA-induced thermal hyperalgesia C57BL/6 mouse model assessed as reduction in latency time required to elicit paw withdrawal in response to radiant heat applied to the plantar surface of a hind paw at 10 to 100 ug administered as intraplantar injection treated at 24 hrs post CFA injection measured at 90 mins post dose; type: functional, organism-based
[6] = test system: Mus musculus; assay: Analgesic activity in CFA-induced thermal hyperalgesia C57BL/6 mouse model assessed as reduction in CFA-induced ipsilateral paw withdrawal administered intravenously treated for 24 hrs post CFA injection; type: functional, organism-based
[7] = test system: Mus musculus; assay: Analgesic activity in CFA-induced thermal hyperalgesia C57BL/6 mouse model assessed as reduction in CFA-induced ipsilateral paw withdrawal latency at 1 mg/kg, iv treated at 24 hrs post CFA injection measured at 30 to 60 mins post dose; type: functional, organism-based
[8] = test system: Mus musculus; assay: Effect on thermal nociception of the contralateral paw in CFA-induced thermal hyperalgesia C57BL/6 mouse model at 10 to 100 ug administered as intraplantar injection treated at 24 hrs post CFA injection measure up to 120 mins; type: ADME, organism-based; conditions: in vivo, other
[9] = test system: Mus musculus; assay: Effect on thermal nociception of the contralateral paw in CFA-induced thermal hyperalgesia C57BL/6 mouse model at 1 to 10 mg/kg, iv treated at 24 hrs post CFA injection; type: ADME, organism-based; conditions: in vivo
[10] = Drug metabolism in human liver microsomes assessed as glucuronide metabolite formation at 50 uM in presence of UDPGA after 60 mins by LC-ESI-MS analysis; type: ADME, microsome; conditions: 1 h
[11] = molecular target: Transient receptor potential cation channel subfamily V member 1 (Rattus norvegicus) (UniProt O35433); assay: Modulatory activity against TRPV1 in Wistar rat neonatal dorsal root ganglia assessed as inhibition of capsaicin-evoked action potential at 10 uM by microelectrode array analysis relative to control; in short: as §1

IC50 [1]: 930 nM | remaining at 20 min, 100 µM [2]: 82% | remaining at 2 h, 50 µM [3]: 13.3% | Ratio [4]: 0.53 | Drug metabolism [10]: Metabolite_Notdetected | inhibition [11]: 43%
SMILES: CCCCCCCCCCCC(=O)OCC(=O)NCc1cc(OC)c(O)cc1I
Activity [5]: Active | Activity [6]: Dose-dependent effect | Activity [7]: Active | Activity [8]: Non-Toxic | Activity [9]: Non-Toxic
